# Measured values of several laboratories.
# Each line is one published result; the experiments were not run side by side.
Structure (SMILES),organism,test,system,conditions,quantity,value
COC(=O)c1cc(-c2cccc(NC(=O)Nc3ccccc3F)c2)on1,Klebsiella pneumoniae,"microbial growth, broth dilution",BAA1705,,MIC,> 64 µg/mL
CC(C)CCCCCCCCCCCCCCCc1cc(O)cc(O)c1,Klebsiella pneumoniae,microbial growth,ATCC29665,,IC50,> 200 µM
NCCc1ccc(O)cc1,Cryptosporidium parvum,"parasite growth, imaging",HCT-8,"1 mM, 24 h, intracellular",activity vs control,94%
Cc1c(NN=C(C#N)C2=NC(=O)CS2)c(=O)n(-c2ccccc2)n1C,Klebsiella pneumoniae,"microbial killing, broth dilution",,,MBC,2 µg/mL
CCCCCCCCCCCCCCCc1cc(O)cc(O)c1,Streptococcus pneumoniae,microbial growth,,,IC50,> 200 µM
N#Cc1c[nH]c2ccccc12,Cryptosporidium parvum,parasite growth,HCT-8,"24 h, intracellular",EC90,386 µM
COC(=O)c1cc(-c2cccc(NC(=S)Nc3ccc(C#N)cc3)c2)on1,Klebsiella pneumoniae,"microbial growth, broth dilution",BAA1705,,MIC,> 64 µg/mL
CC(C)C(C)CCCCCCCCCCCc1cc(O)cc(O)c1 (stereo not drawn),Klebsiella pneumoniae,microbial growth,ATCC29665,,IC50,> 200 µM
COC(=O)c1cc(-c2cccc(NC(=O)Nc3cc(Cl)ccc3Cl)c2)on1,Klebsiella pneumoniae,"microbial growth, broth dilution",BAA1705,,MIC,> 64 µg/mL
Oc1cccc2cccnc12,Klebsiella pneumoniae,"microbial growth, broth dilution",ATCC700603,,IC50,49.5 µg/mL
CCC(CCCCCCCCCCc1cc(O)cc(O)c1)C(C)C (stereo not drawn),Streptococcus pneumoniae,microbial growth,,,IC50,30.2 µM
COC(=O)c1cc(-c2cccc(NC(=S)Nc3ccc(OC)cc3)c2)on1,Klebsiella pneumoniae,"microbial growth, broth dilution",BAA1705,,MIC,> 64 µg/mL
